The text below walks through data of publication PMC11005929 (Diabetes, Metabolic Syndrome and Obesity, 2024).

Data set [1] has as its system DIO mice. As to the kind of experiment: Repeated administration in diet-induced obesity. The following applies: s.c. once daily (DR10627 3, 10, 30 nmol/kg; liraglutide 80 nmol/kg). The format is in vivo, mouse. The method, boiled down: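 Male C57BL/6 mice, 7 weeks old, kept 11 weeks on a 60% kcal fat diet; those at 42.2–48.7 g were randomised (n=10/group). Standard-diet mice served as normal controls. Dosed s.c. once daily at 5 mL/kg for 57 days. Body weight and food intake were recorded after dosing, and weight change and cumulative intake were calculated. Mean ± SD.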

For data set [2], the system named is non-diabetic participants. The settings on record: 2-year treatment, SCALE trials; cited from earlier work.
The subject of data set [3] is db/db mice. The data set can be described thus: Glucose-lowering effect of repeated administration in db/db mice. It is filed as in vivo, mouse.
The conditions of data set [4]: Phase 3 trial; cited from earlier work.

With `CCCCCCCCCCCCCCCC(=O)N[C@@H](CCC(=O)NCCCC[C@H](NC(=O)[C@H](C)NC(=O)[C@H](C)NC(=O)[C@H](CCC(N)=O)NC(=O)CNC(=O)[C@H](CCC(=O)O)NC(=O)[C@H](CC(C)C)NC(=O)[C@H](Cc1ccc(O)cc1)NC(=O)[C@H](CO)NC(=O)[C@H](CO)NC(=O)[C@@H](NC(=O)[C@H](CC(=O)O)NC(=O)[C@H](CO)NC(=O)[C@@H](NC(=O)[C@H](Cc1ccccc1)NC(=O)[C@@H](NC(=O)CNC(=O)[C@H](CCC(=O)O)NC(=O)[C@H](C)NC(=O)[C@@H](N)Cc1c[nH]cn1)[C@@H](C)O)[C@@H](C)O)C(C)C)C(=O)N[C@@H](CCC(=O)O)C(=O)N[C@@H](Cc1ccccc1)C(=O)N[C@H](C(=O)N[C@@H](C)C(=O)N[C@@H](Cc1c[nH]c2ccccc12)C(=O)N[C@@H](CC(C)C)C(=O)N[C@H](C(=O)N[C@@H](CCCNC(=N)N)C(=O)NCC(=O)N[C@@H](CCCNC(=N)N)C(=O)NCC(=O)O)C(C)C)[C@@H](C)CC)C(=O)O` [liraglutide], the “body weight from D5 to D57 compared to the vehicle” value in data set [1] is reported as “significantly reduced”. Also, in data set [2], the weight loss was 5–10%. Moreover, the “blood glucose level before administration on D28” value in data set [3] (50 nmol/kg s.c. once daily, n=10, mean ± SD, vehicle 33.6 ± 6.4) came to 27.0 ± 3.9 mM. In addition, the “blood glucose levels after treatment on D1” value in data set [3] (first s.c. dose (DR10627 2, 6, 18 nmol/kg; liraglutide 50 nmol/kg)) is on record as “decreased significantly”.
As to taspoglutide, the “rate of antitaspoglutide antibodies detection” value in data set [4] is reported as 49%.
